Assay results from ChEMBL document CHEMBL4350969, “Falcipain Inhibitors Based on the Natural Product Gallinamide A Are Potent in Vitro and in Vivo Antimalarials” (J Med Chem, 2019).
Calls of active or inactive are those of the source. No cut-off for these calls is given here.

Experiments:
[1] = biological target: T1, Cysteine protease falcipain-3 (Plasmodium falciparum, UniProt Q9NAW4); assay: Inhibition of Plasmodium falciparum N-terminal His-tagged falcipain-3 (33 residues) expressed in Escherichia coli M15 pREP4 using Z-Leu-Arg-AMC as substrate measured after 30 mins by spectrofluorometric method
T1 sequence (Q9NAW4 whole entry): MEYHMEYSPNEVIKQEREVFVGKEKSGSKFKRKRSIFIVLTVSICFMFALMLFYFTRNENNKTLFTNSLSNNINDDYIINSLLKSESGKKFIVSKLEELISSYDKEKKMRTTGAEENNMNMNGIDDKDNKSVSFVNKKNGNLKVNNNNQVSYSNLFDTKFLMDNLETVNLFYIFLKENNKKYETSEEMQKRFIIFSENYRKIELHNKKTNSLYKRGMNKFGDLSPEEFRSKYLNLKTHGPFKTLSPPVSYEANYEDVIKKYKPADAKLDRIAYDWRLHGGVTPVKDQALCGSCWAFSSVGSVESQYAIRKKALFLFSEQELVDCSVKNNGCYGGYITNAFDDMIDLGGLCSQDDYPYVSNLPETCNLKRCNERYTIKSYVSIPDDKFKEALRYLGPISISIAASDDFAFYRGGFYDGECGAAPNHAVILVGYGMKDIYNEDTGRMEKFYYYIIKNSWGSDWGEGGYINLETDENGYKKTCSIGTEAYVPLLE
How it was run: (§1)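 Recombinant heterologously expressed FP2 or FP3; inhibition measured by continuous kinetic cleavage of fluorogenic substrate Z-Leu-Arg-AMC.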

Plasmodium falciparum [2] = assay: Antimalarial activity against synchronized ring stage CQ-sensitive Plasmodium falciparum 3D7 infected in human erythrocytes incubated for 24 hrs followed by compound washout and subsequent compound addition and measured after 48 hrs by YOYO-1 probe-based flow cytometry; format: functional, organism-based
Falcipain 2 = biological target: T2, Falcipain 2 (Plasmodium falciparum, UniProt Q9N6S8); assay: Inhibition of Plasmodium falciparum N-terminal His6-tagged falcipain-2 (35 residues) expressed in Escherichia coli M15 pREP4 using Z-Lue-Arg-AMC as substrate measured after 30 mins by spectrofluorometric method; how it was run: as §1
T2 sequence (Q9N6S8 whole entry): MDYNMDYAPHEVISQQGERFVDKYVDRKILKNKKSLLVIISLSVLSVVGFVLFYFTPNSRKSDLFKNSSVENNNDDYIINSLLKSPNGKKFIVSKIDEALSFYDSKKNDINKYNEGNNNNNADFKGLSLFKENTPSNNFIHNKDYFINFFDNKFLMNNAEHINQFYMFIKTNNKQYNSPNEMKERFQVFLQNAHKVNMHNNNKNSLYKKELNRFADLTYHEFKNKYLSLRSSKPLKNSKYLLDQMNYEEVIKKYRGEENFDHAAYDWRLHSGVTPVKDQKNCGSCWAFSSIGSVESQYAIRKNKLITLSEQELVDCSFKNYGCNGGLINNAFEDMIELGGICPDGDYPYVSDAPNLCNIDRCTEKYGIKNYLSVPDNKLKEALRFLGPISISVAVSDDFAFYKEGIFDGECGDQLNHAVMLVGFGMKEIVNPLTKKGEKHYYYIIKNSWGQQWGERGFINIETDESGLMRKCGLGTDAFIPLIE

Plasmodium falciparum [3] = assay: Antimalarial activity against synchronized ring stage CQ-resistant Plasmodium falciparum W2 infected in human erythrocytes incubated for 24 hrs followed by compound washout and subsequent compound addition and measured after 48 hrs by YOYO-1 probe-based flow cytometry; format: functional, organism-based
[4] = Half life in Swiss mouse blood at 1 ug/ml by UPLC-MS analysis; format: ADME, tissue-based; settings: whole blood
[5] = Drug metabolism in mouse liver microsomes assessed as N,N-bis-demethylation at 10 uM measured after 60 mins in presence of NADPH-generating system by UPLC-MS analysis; format: ADME, Microsome; settings: 1 h
[6] = Drug metabolism in human liver microsomes assessed as N,N-bis-demethylation at 10 uM measured after 60 mins in presence of NADPH-generating system by UPLC-MS analysis; format: ADME, Microsome; settings: 1 h
HEK293 = assay: Cytotoxicity against HEK293 cells assessed as reduction in cell viability at 25 uM measured after 18 hrs by alamar blue assay; format: cell-based; settings: human, hek293, 18 h
[7] = Half life in Swiss mouse plasma at 1 ug/ml by UPLC-MS analysis; format: ADME, cell-free
How it was run: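 Fresh whole blood from non-fasted male Swiss outbred mice; plasma separated by centrifugation. Compound spiked to 1 μg/mL final (0.2% DMSO, 0.4% acetonitrile), kept at 37 °C; aliquots taken over 4 h (n=3 per time point), snap-frozen, protein precipitated with acetonitrile, UPLC-MS (ESI+) against matrix calibration standards. Exponential decay fit gives k; half-life = ln(2)/k.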

Plasmodium berghei [8] = assay: Antimalarial activity against Plasmodium berghei ANKA infected in specific pathogen-free C57BL/6 mouse assessed as reduction in parasitemia at 100 mg/kg, po administered once daily for 4 days measured up to 35 days post-infection by rapid staining-based microscopic analysis; format: functional, organism-based
How it was run: (§2)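 Female C57BL/6 mice, 8–9 weeks old, inoculated i.p. with 10^6 P. berghei ANKA-parasitized red cells. Compound dissolved in DMSO, diluted in 154 mM NaCl, given by oral gavage at 100 mg/kg on days 4, 5, 6 and 7 post-infection. Tail-vein thin smears stained with Rapid Stain, % parasitemia by microscopy; mice euthanized at signs of severe disease.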

Plasmodium berghei [9] = assay: Antimalarial activity against Plasmodium berghei ANKA infected in specific pathogen-free C57BL/6 mouse assessed as reduction in disease severity at 100 mg/kg, po administered once daily for 4 days measured up to 35 days post-infection by rapid staining-based microscopic analysis; format: functional, organism-based; how it was run: as §2
Plasmodium berghei [10] = assay: Antimalarial activity against Plasmodium berghei ANKA infected in specific pathogen-free C57BL/6 mouse assessed as reduction in parasitemia at 50 mg/kg, ip administered once daily for 4 days measured up to 35 days post-infection by rapid staining-based microscopic analysis; format: functional, organism-based
How it was run: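 Established-infection model: female C57BL/6 mice inoculated i.p. with 10^6 PbA-parasitized red cells; compound in DMSO diluted in saline given i.p. at 50 mg/kg on days 4, 5, 6 and 7 post-infection, chloroquine 50 mg/kg as comparator, vehicle controls; 7 mice per group. Tail-vein smears, % parasitemia by microscopy, mean ± SEM; survival recorded.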

Compound | IC50 [1] | IC50 (Plasmodium falciparum [2]) | IC50 (Falcipain 2) | IC50 (Plasmodium falciparum [3]) | half-life at 1 ug/ml [4] | Drug metabolism [5] | Drug metabolism [6] | Activity (HEK293) | half-life at 1 ug/ml [7] | Activity (Plasmodium berghei [8]) | Activity (Plasmodium berghei [9]) | Activity (Plasmodium berghei [10])
COC1=CC(=O)N(C(=O)/C=C/[C@H](C)NC(=O)[C@H](CCc2ccccc2)NC(=O)[C@H](CC(C)C)NC(=O)[C@H](C(C)C)N(C)C)[C@H]1Cc1c[nH]c2ccccc12 | 10200 nM | 2590 nM | 3100 nM | 691 nM | – | – | – | – | – | – | – | –
COC1=CC(=O)N(C(=O)/C=C/[C@H](C)NC(=O)[C@H](CC(C)C)NC(=O)[C@H](Cc2ccccc2)NC(=O)[C@H](C(C)C)N(C)C)[C@H]1Cc1c[nH]c2ccccc12 | 851 nM | 24 nM | 60 nM | 10 nM | – | – | – | – | – | – | – | –
COC1=CC(=O)N(C(=O)/C=C/[C@H](C)NC(=O)[C@H](CC2CCCCC2)NC(=O)[C@H](CC2CCCCC2)NC(=O)C2CCN(C)CC2)[C@H]1Cc1c[nH]c2ccccc12 | 547 nM | 164 nM | 455 nM | 55 nM | – | – | – | – | – | – | – | –
COC1=CC(=O)N(C(=O)/C=C/[C@H](C)NC(=O)C(C)(C)NC(=O)[C@H](CC(C)C)NC(=O)[C@H](C(C)C)N(C)C)[C@H]1Cc1c[nH]c2ccccc12 | > 50000 nM | > 10000 nM | > 50000 nM | 3730 nM | – | – | – | – | – | – | – | –
COC1=CC(=O)N(C(=O)/C=C/[C@H](C)NC(=O)[C@H](CC2CCCCC2)NC(=O)[C@H](CC2CCCCC2)NC(=O)[C@H](C(C)C)N(C)C)[C@H]1Cc1c[nH]c2ccccc12 | 459 nM | 229 nM | 464 nM | 119 nM | – | – | – | – | – | – | – | –
C[C@@H]1CC[C@H]2[C@@H](C)C(=O)O[C@@H]3O[C@@]4(C)CC[C@@H]1[C@]32OO4 [ARTEMISININ] | – | 32 nM | – | 21 nM | – | – | – | – | – | – | – | –
COC1=CC(=O)N(C(=O)/C=C/[C@H](C)NC(=O)[C@H](CC2CCCCC2)NC(=O)[C@H](CC(C)C)NC(=O)C2CCN(C)CC2)[C@H]1Cc1c[nH]c2ccccc12 | 480 nM | 205 nM | 156 nM | 59 nM | – | – | – | – | – | – | – | –
COC1=CC(=O)N(C(=O)/C=C/[C@@H](NC(=O)[C@H](CC(C)C)NC(=O)[C@H](CC(C)C)NC(=O)[C@H](C(C)C)N(C)C)C2CCCCC2)[C@H]1Cc1c[nH]c2ccccc12.O=C(O)C(F)(F)F | 484 nM | 9 nM | 84 nM | 10 nM | > 10 h | Metabolite_Detected | Metabolite_Detected | Non-Toxic | > 10 h | – | – | –
COC1=CC(=O)N(C(=O)/C=C/[C@H](C)NC(=O)[C@H](CC2CCCCC2)NC(=O)[C@H](CC(C)C)NC(=O)[C@H](C(C)C)N(C)C)[C@H]1Cc1c[nH]c2ccccc12 | 407 nM | 72 nM | 235 nM | 37 nM | – | – | – | – | – | – | – | –
COC1=CC(=O)N(C(=O)/C=C/[C@H](C)NC(=O)[C@H](CC(C)C)NC(=O)[C@H](CCc2ccccc2)NC(=O)[C@H](C(C)C)N(C)C)[C@H]1Cc1c[nH]c2ccccc12.O=C(O)C(F)(F)F | 228 nM | 5 nM | 57 nM | 7 nM | 1.83 h | Metabolite_Detected | Metabolite_Detected | Non-Toxic | 9.28 h | – | – | –
COC1=CC(=O)N(C(=O)/C=C/[C@H](CC2CCCCC2)NC(=O)[C@H](CC(C)C)NC(=O)[C@H](CC(C)C)NC(=O)[C@H](C(C)C)N(C)C)[C@H]1Cc1c[nH]c2ccccc12 | 2570 nM | 76 nM | 270 nM | 54 nM | – | – | – | – | – | – | – | –
COC1=CC(=O)N(C(=O)/C=C/[C@H](C)NC(=O)[C@H](CC(C)C)NC(=O)[C@H](CC(C)C)NC(=O)[C@H](C(C)C)N(C)C)[C@H]1Cc1c[nH]c2ccccc12.O=C(O)C(F)(F)F | – | – | – | – | < 0.0333 h | – | – | Non-Toxic | < 0.0333 h | – | – | –
COC1=CC(=O)N(C(=O)/C=C/[C@H](C)NC(=O)[C@H](CCc2ccccc2)NC(=O)[C@H](CC2CCCCC2)NC(=O)[C@H](C(C)C)N(C)C)[C@H]1Cc1c[nH]c2ccccc12 | 8790 nM | 1250 nM | 3520 nM | 478 nM | – | – | – | – | – | – | – | –
CC(C)C[C@H](NC(=O)[C@@H]1O[C@H]1C(=O)O)C(=O)NCCCCN=C(N)N | 136 nM | – | 68 nM | – | – | – | – | – | – | – | – | –
CCN(CC)CCCC(C)Nc1ccnc2cc(Cl)ccc12 (stereo unspecified) | – | – | – | – | – | – | – | – | – | Active | Active | Active
COC1=CC(=O)N(C(=O)/C=C/[C@@H](NC(=O)[C@H](CC(C)C)NC(=O)[C@H](CC2CCCCC2)NC(=O)[C@H](C(C)C)N(C)C)C2CCCCC2)[C@H]1Cc1c[nH]c2ccccc12 | 490 nM | 83 nM | 169 nM | 95 nM | – | – | – | – | – | – | – | –
COC1=CC(=O)N(C(=O)/C=C/[C@H](C)NC(=O)[C@H](CC(C)C)NC(=O)[C@H](CC2CCCCC2)NC(=O)[C@H](C(C)C)N(C)C)[C@H]1Cc1c[nH]c2ccccc12 | 131 nM | 14 nM | 59 nM | 11 nM | – | – | – | – | – | – | – | –
COC1=CC(=O)N(C(=O)/C=C/C(C)(C)NC(=O)[C@H](CC(C)C)NC(=O)[C@H](CC(C)C)NC(=O)[C@H](C(C)C)N(C)C)[C@H]1Cc1c[nH]c2ccccc12 | > 50000 nM | 6990 nM | > 50000 nM | 1020 nM | – | – | – | – | – | – | – | –
